{"source": "ChEMBL document CHEMBL5108074", "about": "(J Med Chem, 2022)", "key": {"Cytochrome P450 3A4": {"biological_target": "Cytochrome P450 3A4 (Homo sapiens, UniProt P08684)", "sequence (P08684 whole entry)": "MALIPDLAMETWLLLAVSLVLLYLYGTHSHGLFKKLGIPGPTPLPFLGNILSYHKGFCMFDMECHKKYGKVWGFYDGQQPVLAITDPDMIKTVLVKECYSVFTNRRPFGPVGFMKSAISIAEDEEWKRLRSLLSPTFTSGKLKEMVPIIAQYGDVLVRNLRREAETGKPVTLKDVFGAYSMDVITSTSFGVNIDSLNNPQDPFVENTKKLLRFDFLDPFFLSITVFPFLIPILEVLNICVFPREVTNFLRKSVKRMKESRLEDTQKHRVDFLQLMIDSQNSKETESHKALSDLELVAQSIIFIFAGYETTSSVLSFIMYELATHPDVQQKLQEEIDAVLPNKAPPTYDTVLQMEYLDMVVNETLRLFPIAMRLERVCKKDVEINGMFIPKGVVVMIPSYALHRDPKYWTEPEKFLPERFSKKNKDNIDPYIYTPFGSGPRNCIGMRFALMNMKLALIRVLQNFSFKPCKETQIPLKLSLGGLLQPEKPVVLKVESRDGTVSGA", "test": "Inhibition of CYP3A4 in human liver microsomes assessed as reduction in 6beta-hydroxytestosterone metabolite formation using testosterone as substrate incubated for 30 mins in presence of NADPH by LC-MS/MS analysis", "type": "ADME, Microsome"}, "Renin": {"biological_target": "Renin (Homo sapiens, UniProt P00797)", "sequence (P00797 whole entry)": "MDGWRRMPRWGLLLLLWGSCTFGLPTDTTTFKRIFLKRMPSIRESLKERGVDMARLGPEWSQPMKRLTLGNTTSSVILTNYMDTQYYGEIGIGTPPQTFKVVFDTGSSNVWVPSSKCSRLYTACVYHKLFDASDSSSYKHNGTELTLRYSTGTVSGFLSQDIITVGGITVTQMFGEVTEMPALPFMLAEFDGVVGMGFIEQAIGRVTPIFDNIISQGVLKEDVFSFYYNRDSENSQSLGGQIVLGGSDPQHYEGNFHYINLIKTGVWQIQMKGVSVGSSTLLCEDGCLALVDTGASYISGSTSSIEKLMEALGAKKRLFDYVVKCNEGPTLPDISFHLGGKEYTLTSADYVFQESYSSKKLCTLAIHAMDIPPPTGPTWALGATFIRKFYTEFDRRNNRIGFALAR", "test": "Inhibition of human renin preincubated for 5 mins followed by substrate addition by fluorometer analysis"}, "[1]": {"biological_target": "Tissue-type plasminogen activator (Homo sapiens, UniProt P00750)", "sequence (P00750 whole entry)": "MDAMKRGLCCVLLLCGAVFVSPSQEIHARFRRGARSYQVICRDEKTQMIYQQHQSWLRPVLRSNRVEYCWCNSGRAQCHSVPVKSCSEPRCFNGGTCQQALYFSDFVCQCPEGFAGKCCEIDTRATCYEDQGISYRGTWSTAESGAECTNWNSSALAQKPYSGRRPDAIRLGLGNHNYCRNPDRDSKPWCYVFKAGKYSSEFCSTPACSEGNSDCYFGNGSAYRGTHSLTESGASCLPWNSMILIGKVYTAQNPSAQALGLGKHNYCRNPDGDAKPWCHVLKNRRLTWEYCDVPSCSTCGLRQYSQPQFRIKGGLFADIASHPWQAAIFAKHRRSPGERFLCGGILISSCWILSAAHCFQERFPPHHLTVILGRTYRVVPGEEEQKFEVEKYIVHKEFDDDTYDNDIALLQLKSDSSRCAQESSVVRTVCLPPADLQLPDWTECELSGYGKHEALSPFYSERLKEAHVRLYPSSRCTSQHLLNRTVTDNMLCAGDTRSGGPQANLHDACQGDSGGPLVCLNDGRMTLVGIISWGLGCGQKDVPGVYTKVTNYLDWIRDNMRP", "test": "Inhibition of human tissue plasminogen activator preincubated for 5 mins followed by substrate addition by fluorometer analysis", "outline": "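Each protease (commercial, typically purified from human plasma) was preincubated with inhibitor for 5 min, then a fluorogenic substrate specific to that enzyme was added. Cleavage was followed kinetically by fluorometry. IC50 came from a four-parameter logistic fit to the normalized rate of fluorescence increase.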"}, "Kallikrein-1": {"biological_target": "Kallikrein-1 (Homo sapiens, UniProt P06870)", "sequence (P06870 whole entry)": "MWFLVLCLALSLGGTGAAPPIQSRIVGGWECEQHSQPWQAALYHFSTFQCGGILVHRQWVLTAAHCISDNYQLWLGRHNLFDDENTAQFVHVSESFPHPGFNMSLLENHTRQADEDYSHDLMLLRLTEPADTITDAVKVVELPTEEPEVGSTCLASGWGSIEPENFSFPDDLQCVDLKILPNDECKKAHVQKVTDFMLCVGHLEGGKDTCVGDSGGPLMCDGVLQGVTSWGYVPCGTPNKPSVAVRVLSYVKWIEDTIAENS", "test": "Inhibition of human KLK1 preincubated for 5 mins followed by substrate addition by fluorometer analysis"}, "Cytochrome P450 1A2": {"biological_target": "T1, Cytochrome P450 1A2 (Homo sapiens, UniProt P05177)", "T1 sequence (P05177 whole entry)": "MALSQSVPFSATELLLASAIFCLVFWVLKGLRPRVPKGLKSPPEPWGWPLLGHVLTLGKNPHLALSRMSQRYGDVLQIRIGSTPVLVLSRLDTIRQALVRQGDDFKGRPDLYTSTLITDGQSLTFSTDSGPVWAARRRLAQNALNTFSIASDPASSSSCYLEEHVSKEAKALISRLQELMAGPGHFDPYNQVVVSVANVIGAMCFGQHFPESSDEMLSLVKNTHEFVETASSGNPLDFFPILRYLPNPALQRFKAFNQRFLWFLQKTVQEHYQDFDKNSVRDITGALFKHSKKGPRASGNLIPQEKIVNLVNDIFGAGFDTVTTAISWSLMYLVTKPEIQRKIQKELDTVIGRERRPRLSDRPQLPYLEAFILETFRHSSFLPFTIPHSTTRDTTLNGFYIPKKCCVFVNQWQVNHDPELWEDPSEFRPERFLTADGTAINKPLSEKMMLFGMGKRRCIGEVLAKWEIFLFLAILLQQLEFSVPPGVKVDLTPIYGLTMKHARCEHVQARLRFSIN", "test": "Inhibition of CYP1A2 in human liver microsomes assessed as reduction in acetaminophen metabolite formation incubated for 30 mins in presence of NADPH by LC-MS/MS analysis", "type": "ADME, Microsome"}, "Beta-secretase 1": {"biological_target": "Beta-secretase 1 (Homo sapiens, UniProt P56817)", "sequence (P56817 whole entry)": "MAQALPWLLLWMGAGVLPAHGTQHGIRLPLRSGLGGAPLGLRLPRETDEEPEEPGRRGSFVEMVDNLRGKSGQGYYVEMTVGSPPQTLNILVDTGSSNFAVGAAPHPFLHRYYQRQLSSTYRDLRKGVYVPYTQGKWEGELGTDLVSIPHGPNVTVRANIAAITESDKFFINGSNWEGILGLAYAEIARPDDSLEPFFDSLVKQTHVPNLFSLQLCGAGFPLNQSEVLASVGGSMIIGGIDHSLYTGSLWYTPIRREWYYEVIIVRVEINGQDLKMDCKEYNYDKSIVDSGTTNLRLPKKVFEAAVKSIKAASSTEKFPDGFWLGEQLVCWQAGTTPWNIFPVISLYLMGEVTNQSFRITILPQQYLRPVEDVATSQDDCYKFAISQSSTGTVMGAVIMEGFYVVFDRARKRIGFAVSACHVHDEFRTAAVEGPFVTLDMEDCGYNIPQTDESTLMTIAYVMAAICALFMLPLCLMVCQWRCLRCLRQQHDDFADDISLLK", "test": "Inhibition of human beta-secretase 1 preincubated for 5 mins followed by substrate addition by fluorometer analysis"}, "[2]": {"test": "Oral bioavailability in Beagle dog at 1 mg/kg measured upto 24 hrs by LC-MS analysis", "type": "ADME, organism-based, Canis lupus familiaris", "settings": "in vivo"}, "[3]": {"test": "Half life in Beagle dog at 1 mg/kg, po and 1 mg/kg, iv measured upto 24 hrs by LC-MS analysis", "type": "ADME, organism-based, Canis lupus familiaris", "settings": "in vivo"}}, "data": [{"smiles": "COCc1nn(Cc2ccc(Cn3ccccc3=O)cc2)cc1C(=O)NCc1nccc(OC)c1F", "note": "[SEBETRALSTAT]", "values": [{"measurement": "IC50", "setting": "Cytochrome P450 3A4", "value": "> 25", "unit": "µM"}, {"measurement": "IC50", "setting": "Renin", "value": "> 10", "unit": "µM"}, {"measurement": "IC50", "setting": "[1]", "value": "> 10", "unit": "µM"}, {"measurement": "IC50", "setting": "Kallikrein-1", "value": "> 40", "unit": "µM"}, {"measurement": "IC50", "setting": "Cytochrome P450 1A2", "value": "> 25", "unit": "µM"}, {"measurement": "IC50", "setting": "Beta-secretase 1", "value": "> 10", "unit": "µM"}, {"measurement": "F", "setting": "[2]", "value": 34, "unit": "%"}, {"measurement": "t1/2", "setting": "[3]", "value": 1, "unit": "h"}]}]}
